Experimental data reported in ChEMBL document CHEMBL3763142, “Discovery of potent anti-tuberculosis agents targeting leucyl-tRNA synthetase” (Bioorg Med Chem, 2016).
Converted amounts (≈) assume the structure as drawn.

Legend:
[1] = Inhibition of Mycobacterium tuberculosis leucyl-tRNA synthetase assessed as reduction of [14C]-L-leucine ligation to tRNA incubated for 5 mins by scintillation counting method in presence of ATP
Procedure, shortened: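 His-tag Ni-NTA-purified M. tuberculosis LeuRS (25 nM) expressed in E. coli Rosetta (DE3). Buffer: 100 mM Tris-HCl pH 8.0, 10 mM MgCl2, 2 mM DTT, 90 µM [14C]-L-leucine, 4 mg/ml E. coli tRNA. Inhibitor (DMSO) preincubated 5 min at 37 °C; started with 2 mM ATP (final). TCA-quenched, scintillation-counted; at least triplicates averaged for IC50.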

[2] = molecular target: Leucine--tRNA ligase, cytoplasmic (Homo sapiens, UniProt Q9P2J5); assay: Inhibition of human leucyl-tRNA synthetase assessed as reduction of [14C]-L-leucine ligation to tRNA incubated for 5 mins by scintillation counting method in presence of ATP
[3] = system: Mycobacterium tuberculosis; assay: Antimicrobial activity against Mycobacterium tuberculosis H37Rv assessed as growth inhibition after 5 days by fluorescence analysis; settings: 120 h
[4] = Cytotoxicity against mouse J774 cells assessed as cell viability at 80 ug/ml by MTT assay; format: cell-based; settings: read-out: Activity
Procedure, shortened: (§1)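 MTT proliferation assay on uninfected J774 macrophages, run in parallel with the intracellular infection assay at the same three concentrations. Reported as percentage viability.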

[5] = system: Mycobacterium tuberculosis; assay: Antimicrobial activity against Mycobacterium tuberculosis infected in mouse J774 cells assessed as log reduction of bacterial burden at 80 ug/ml after 7 days; format: functional
Procedure, shortened: (§2)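 J774 cells in RPMI 1640 with L-glutamine/FBS, 2.0*10^5 per well, then switched to 1% FBS. Infected 4 h at MOI 5, washed, drug added for 7 days. At 0 and 7 d, lysed with SDS, DNase-treated and plated on 7H10 agar for CFU. Log reduction is from 0 h to day 7; duplicates, rifampin positive control.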

[6] = system: Mycobacterium tuberculosis; assay: Antimicrobial activity against Mycobacterium tuberculosis infected in mouse J774 cells assessed as log reduction of bacterial burden at 0.8 ug/ml after 7 days; format: functional; procedure, shortened: as §2
[7] = Cytotoxicity against mouse J774 cells assessed as cell viability at 0.8 ug/ml by MTT assay; format: cell-based; settings: read-out: Activity; procedure, shortened: as §1
[8] = system: Mycobacterium tuberculosis; assay: Antimicrobial activity against Mycobacterium tuberculosis infected in mouse J774 cells assessed as log reduction of bacterial burden at 8 ug/ml after 7 days; format: functional; procedure, shortened: as §2
[9] = Cytotoxicity against mouse J774 cells assessed as cell viability at 8 ug/ml by MTT assay; format: cell-based; settings: read-out: Activity; procedure, shortened: as §1

Chain of Leucine--tRNA ligase, cytoplasmic (Q9P2J5 whole entry): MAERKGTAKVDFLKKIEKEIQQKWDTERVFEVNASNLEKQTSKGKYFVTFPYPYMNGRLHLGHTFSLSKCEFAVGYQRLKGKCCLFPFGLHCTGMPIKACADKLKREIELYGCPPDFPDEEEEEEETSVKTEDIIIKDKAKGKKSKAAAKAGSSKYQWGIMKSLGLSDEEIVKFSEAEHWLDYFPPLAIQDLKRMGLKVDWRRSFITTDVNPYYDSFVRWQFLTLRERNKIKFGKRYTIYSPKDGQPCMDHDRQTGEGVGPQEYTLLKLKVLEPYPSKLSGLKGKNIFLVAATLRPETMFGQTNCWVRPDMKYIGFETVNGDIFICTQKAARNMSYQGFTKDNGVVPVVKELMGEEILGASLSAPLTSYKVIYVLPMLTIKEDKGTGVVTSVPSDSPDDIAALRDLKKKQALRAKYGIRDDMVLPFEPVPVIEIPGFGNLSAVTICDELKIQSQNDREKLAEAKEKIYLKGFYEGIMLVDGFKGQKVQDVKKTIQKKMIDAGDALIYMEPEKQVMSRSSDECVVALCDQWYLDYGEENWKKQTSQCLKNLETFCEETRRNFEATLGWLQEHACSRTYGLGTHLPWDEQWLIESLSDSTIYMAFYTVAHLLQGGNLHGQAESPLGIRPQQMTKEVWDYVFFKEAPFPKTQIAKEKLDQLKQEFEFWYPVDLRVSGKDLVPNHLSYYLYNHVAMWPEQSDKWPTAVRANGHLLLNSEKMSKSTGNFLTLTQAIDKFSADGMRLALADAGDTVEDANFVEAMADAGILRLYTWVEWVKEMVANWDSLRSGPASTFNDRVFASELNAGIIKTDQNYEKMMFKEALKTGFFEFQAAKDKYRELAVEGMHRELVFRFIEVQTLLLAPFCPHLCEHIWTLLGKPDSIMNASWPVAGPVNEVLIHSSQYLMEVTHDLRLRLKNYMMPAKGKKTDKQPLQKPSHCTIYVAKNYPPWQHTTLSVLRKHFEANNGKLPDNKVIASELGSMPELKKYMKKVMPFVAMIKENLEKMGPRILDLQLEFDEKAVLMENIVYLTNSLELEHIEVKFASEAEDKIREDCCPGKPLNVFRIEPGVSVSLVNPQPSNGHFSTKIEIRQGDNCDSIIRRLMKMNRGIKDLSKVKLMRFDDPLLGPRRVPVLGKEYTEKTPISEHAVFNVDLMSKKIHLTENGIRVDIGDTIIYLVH

`CC(/C=C1\SC(=S)N(CCC(=O)Nc2ccc(O)cc2)C1=O)=C\c1ccccc1` gave an IC50 [1] of 22.2 µM.

Compound `CCOC(=O)c1sc(N/N=C/c2ccc(O)c(OC)c2)nc1C` has an IC50 [2] of 116 µM, an IC50 [3] of 59 µM and an IC90 [3] of over 200 µM. It also gave an MIC [3] of 81 µM (≈ 27.2 µg/mL) and an IC50 [1] of 11.4 µM.

For `O=[N+]([O-])c1cccc(-c2csc(N/N=C/c3cccc(O)c3)n2)c1`, the IC50 [1] was over 20 µM.

Work on `O=[N+]([O-])c1cc(/C=N\Nc2nccs2)ccc1O` yielded an IC50 [3] of 59.4 µM, an IC90 [3] of over 100 µM and an IC50 [1] of 20 µM.

Work on `COc1cc(/C=N/Nc2nccs2)ccc1O` yielded an IC50 [1] of over 20 µM.

`COc1cc(/C=N/Nc2nc(C)cs2)cc(Br)c1O` gave an IC50 [1] of over 20 µM.

With `O=[N+]([O-])c1ccc(-c2csc(N/N=C\c3ccc(O)c([N+](=O)[O-])c3)n2)cc1` the IC50 [3] was over 100 µM, the IC90 [3] was over 100 µM and the IC50 [1] was 20 µM.

`CC(=O)c1sc(N/N=C/c2cc(Br)ccc2O)nc1C` showed an IC50 [1] of over 20 µM.

Work on `Oc1ccc(/C=N/Nc2nc(-c3ccccc3)c(-c3ccccc3)s2)cc1` yielded an IC50 [1] of over 20 µM.

Work on `COc1cc(/C=N/Nc2nc(-c3ccc(Br)cc3)cs2)cc(OC)c1OC` yielded an IC50 [1] of over 20 µM.

Compound `COc1cc(/C=N\Nc2nc(-c3ccc(Br)cc3)cs2)cc([N+](=O)[O-])c1O` has a viability at 80 ug/ml [4] of 10%, an Activity [5] of 1.2 deltalog10CFU and an IC50 [2] of 116 µM. The Activity [6] was 1.96 deltalog10CFU, the viability at 0.8 ug/ml [7] was 100% and the IC50 [3] was 10 µM. It also gave an IC90 [3] of 13.5 µM, an MIC [3] of 25 µM (≈ 11.2 µg/mL) and an Activity [8] of 1.42 deltalog10CFU. It also gave an IC50 [1] of 6 µM and a viability at 8 ug/ml [9] of under 10%.

Compound `COc1cc(/C=N/Nc2nc(-c3ccccc3)cs2)cc(Br)c1O` has an IC50 [1] of over 20 µM.

With `COc1cc(/C=N/Nc2nccs2)cc(OC)c1O` the IC50 [1] was over 20 µM.

Work on `CCOC(=O)Cc1csc(N/N=C/c2cc(Br)c(O)c(Br)c2)n1` yielded an IC50 [1] of over 20 µM.

Compound `COc1cc(/C=N/Nc2nc(-c3cccc([N+](=O)[O-])c3)cs2)cc(Br)c1O` has an IC50 [1] of over 20 µM.

Compound `COc1cc(/C=N/Nc2nc(-c3cccc([N+](=O)[O-])c3)cs2)cc(OC)c1O` has an IC50 [1] of over 20 µM.

For `COc1cc(/C=N/Nc2nc(-c3ccc(Cl)cc3Cl)cs2)ccc1O`, the IC50 [1] was over 20 µM.

`O=[N+]([O-])c1ccc(-c2csc(N/N=C/c3cc(Br)c(O)c(Br)c3)n2)cc1` gave an IC50 [2] of 18.7 µM, an IC50 [3] of 130 µM and an IC90 [3] of over 200 µM. For the same compound, the MIC [3] was over 200 µM and the IC50 [1] was 2.27 µM.

Work on `COc1cc(/C=N/Nc2nc(-c3ccccc3)cs2)cc(OC)c1O` yielded an IC50 [1] of over 20 µM.

In the case of `Oc1ccc(Br)cc1/C=N/Nc1nccs1`, the IC50 [1] is reported as over 20 µM.

`COc1cc(/C=N/Nc2nc(-c3ccc(Cl)cc3)cs2)cc(Br)c1O` showed an IC50 [2] of 27.6 µM, an IC50 [3] of 200 µM and an IC90 [3] of over 200 µM. The MIC [3] was over 200 µM and the IC50 [1] was 4.54 µM.

Compound `Cc1nc(N/N=C/c2ccc(O)cc2)sc1C` has an IC50 [1] of over 20 µM.

`O=C(O)c1ccc(/C=N/Nc2nccs2)cc1` showed an IC50 [1] of over 20 µM.

In the case of `O=[N+]([O-])c1ccc(-c2csc(N/N=C/c3cc(Br)cc(Br)c3O)n2)cc1`, the IC50 [3] is reported as 86 µM, the IC90 [3] is reported as over 200 µM and the MIC [3] is reported as over 200 µM. The IC50 [1] was 19.3 µM.

`CC(/C=C1\SC(=S)N(CCC(=O)Nc2ccc(C(=O)O)c(O)c2)C1=O)=C\c1ccccc1` showed an IC50 [1] of over 50 µM.

For `COc1cc(/C=N/Nc2nc(C)c(C(C)=O)s2)cc(Br)c1O`, the IC50 [1] was over 20 µM.

`COc1cc(/C=N\Nc2nc(-c3ccc([N+](=O)[O-])cc3)cs2)cc([N+](=O)[O-])c1O` showed an IC50 [2] of 45.8 µM, an IC50 [3] of 20.6 µM and an IC90 [3] of 28.8 µM. It also gave an MIC [3] of 50 µM (≈ 20.8 µg/mL) and an IC50 [1] of 8 µM.

`COc1cc(/C=N/Nc2nc(-c3cccc([N+](=O)[O-])c3)cs2)ccc1O` gave an IC50 [3] of over 200 µM, an IC90 [3] of over 200 µM and an MIC [3] of over 200 µM. The IC50 [1] was 15.9 µM.

In the case of `COc1cc(/C=N/Nc2nccs2)cc(Br)c1O`, the IC50 [1] is reported as over 20 µM.

`COc1ccc(/C=N/Nc2nc(-c3ccccc3)c(-c3ccccc3)s2)cc1O` showed an IC50 [1] of over 20 µM.

Work on `COc1cc(/C=N/Nc2nc(-c3ccccc3)c(-c3ccccc3)s2)cc(OC)c1O` yielded an IC50 [1] of over 20 µM.

Compound `O=[N+]([O-])c1cccc(-c2csc(N/N=C/c3ccccc3O)n2)c1` has an IC50 [1] of over 20 µM.

`CO[C@H]1/C=C/O[C@@]2(C)Oc3c(C)c(O)c4c(O)c(c(/C=N/N5CCN(C)CC5)c(O)c4c3C2=O)NC(=O)/C(C)=C\C=C\[C@H](C)[C@H](O)[C@@H](C)[C@@H](O)[C@@H](C)[C@H](OC(C)=O)[C@@H]1C` [RIFAMPIN] showed a viability at 80 ug/ml [4] of 73%, an Activity [5] of 2.86 deltalog10CFU and an Activity [6] of 1.06 deltalog10CFU. The viability at 0.8 ug/ml [7] was 95%, the Activity [8] was 2.39 deltalog10CFU and the viability at 8 ug/ml [9] was 85%.
